From ChEMBL document CHEMBL1123723, “S-[(N,N'-diarylamidino)methyl] diethyldithiocarbamates and related amides as potential radioprotectants” (J Med Chem, 1987)

Legend:
[1] = Antiradiation evaluation test was carried out in mice and lethal dose for antiradiation effect at 800 rads was evaluated by the x-ray.; format: ADME, organism-based; conditions: mouse, in vivo
[2] = tested on: Mus musculus; test: Antiradiation evaluation test was carried out in mice and percent of survival of animals after 30-day was determined at lowest dose of 210 mg/kg required for the highest survival rate.; format: functional; conditions: 720 h
[3] = organism: Mus musculus; test: Antiradiation evaluation test was carried out in mice and mean survival time(MST) for mice that died over a 30 day period was determined.; format: functional
Method in brief: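 Mice (strain "H", both sexes, 23-25 g, 20 per group) were given the drug as a methylcellulose/Tween-80 suspension and exposed to 800-rad X-rays at 96 rads/min alongside untreated controls. The value is the mean survival time of the mice that died within the 30-day observation period.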

[4] = tested on: Mus musculus; test: Antiradiation evaluation test was carried out in mice and percent of survival of animals after 30-day was determined at lowest dose of 340 mg/kg required for the highest survival rate.; format: functional; conditions: 720 h
[5] = tested on: Mus musculus; test: Antiradiation evaluation test was carried out in mice and percent of survival of animals after 30-day was determined at lowest dose of 150 mg/kg required for the highest survival rate.; format: functional; conditions: 720 h
[6] = tested on: Mus musculus; test: Antiradiation evaluation test was carried out in mice and percent of survival of animals after 30-day was determined at lowest dose of 360 mg/kg required for the highest survival rate.; format: functional; conditions: 720 h
[7] = tested on: Mus musculus; test: Antiradiation evaluation test was carried out in mice and percent of survival of animals after 30-day was determined at lowest dose of 280 mg/kg required for the highest survival rate.; format: functional; conditions: 720 h
[8] = tested on: Mus musculus; test: Antiradiation evaluation test was carried out in mice and percent of survival of animals after 30-day was determined at lowest dose of 250 mg/kg required for the highest survival rate.; format: functional; conditions: 720 h
[9] = tested on: Mus musculus; test: Antiradiation evaluation test was carried out in mice and percent of survival of animals after 30-day was determined at lowest dose of 125 mg/kg required for the highest survival rate.; format: functional; conditions: 720 h

Row | Compound | LD50 [1] [mg/kg] | MST [3] [days] | survival at 150 mg/kg [5] [%] | further results
1 | CCN(CC)C(=S)SC/C(=N\c1ccc(C)cc1)Nc1ccc(C)cc1 | 970 | 6.1 | – | survival at 210 mg/kg [2]: 0%
2 | CCN(CC)C(=S)SC/C(=N\c1ccc(OC)cc1)Nc1ccc(OC)cc1 | 1370 | 14.3 | – | survival at 340 mg/kg [4]: 60%
3 | CCN(CC)C(=S)SC/C(=N\c1ccccc1)Nc1ccc(OC)cc1 | 780 | 10.8 | 10 | –
4 | CCOc1ccc(/N=C(\CSC(=S)N(CC)CC)Nc2ccc(OCC)cc2)cc1 | 1240 | 13.5 | – | survival at 360 mg/kg [6]: 70%
5 | CCOc1ccc(N/C(CSC(=S)N(CC)CC)=N/c2ccccc2)cc1 | 800 | 9.1 | 35 | –
6 | CCN(CC)C(=S)SC/C(=N\c1ccccc1)Nc1ccccc1 | 840 | 8.1 | 5 | –
7 | CCOc1ccc(N/C(CSC(=S)N(CC)CC)=N/c2ccc(OC)cc2)cc1 | 1270 | 13.5 | – | survival at 280 mg/kg [7]: 60%
8 | CCN(CC)C(=S)SC/C(=N\c1ccc(C)cc1)Nc1ccc(OC)cc1 | 970 | 9.8 | – | survival at 250 mg/kg [8]: 40%
9 | CCN(CC)C(=S)SC/C(=N\c1ccccc1)Nc1ccc(C)cc1 | 720 | 9.6 | – | survival at 125 mg/kg [9]: 10%
10 | CCOc1ccc(N/C(CSC(=S)N(CC)CC)=N/c2ccc(C)cc2)cc1 | 850 | 10.5 | – | survival at 210 mg/kg [2]: 25%
